# Source: PubChem
# CSC inhib: cancer stem cell viability inhibitors, primary screen, luminescence; cancer stem cell-like cells viability; inhibition, % at 7.5 µM; hit rate 1.1% among 300,000; AID 2717, 2010; in the data active = inhibition above about 75%; tested in HMLE shEcad cells
# FN deposition inh: inhibitors of fibronectin matrix deposition, primary screen, AH1F cells, Alexa488-fibronectin fluorescence, plate reader | AH1F fibroblasts, overnight | AID 743247, 2014 | hit rate 0.086% among 350,000 | inhibition, % at 12.6 µM;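 active = mean inhibition across replicates of 30% or more, regardless of how many single replicates reach that level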;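 note: positive control wells lacked labelled fibronectin entirely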
#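 Schedule: 1 h cell adhesion before compound, then overnight fibronectin incubation; test system: AH1F fibroblast monolayer depositing Alexa488-labelled fibronectin into matrix; quantity: 10000 AH1F cells per well; probe or stimulus: fluorescent fibronectin at 24 nM final; signal: fluorescence, ex 485 nm, em 525 nm; evaluation: percent inhibition as loss of matrix-bound fibronectin fluorescence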
# PglD DTNB: C. jejuni PglD acetyltransferase inhibitors, primary screen, biochemical, DTNB colorimetric, single point; UDP-N-acetylbacillosamine N-acetyltransferase PglD (Campylobacter jejuni); purified PglD enzyme, DTNB colorimetric CoA detection; inhibition, % at 12.5 µM; hit rate 0.098% among 360,000; AID 602405, 2012; in the data active = inhibition above about 16%, passing the limit was not always enough
# SKKanGAS inh: S. pyogenes SKKanGAS growth inhibitors in kanamycin, primary screen, streptokinase expression inhibitor project, SKKanGAS strain, BacTiter-Glo luminescence. AID 1662, 2009. hit rate 1.3% among 300,000. inhibition, % at 7.5 µM. 6 h;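 active = mean replicate score, as percent of positive control median, at least 50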;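 note: strain carries kanamycin resistance gene driven by streptokinase promoter and grows in 40 µg/ml kanamycin; loss of luminescence reflects streptokinase promoter inhibition or plain growth inhibition; 0% = median of DMSO wells and 100% = positive control at its reference dose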
# Rtt109 HAT inh: inhibitors of C. albicans Rtt109/Vps75 HAT, primary screen, biochemical, ThioGlo CoA-SH fluorescence, plate reader; Histone acetyltransferase RTT109 (Candida albicans (strain SC5314 / ATCC MYA-2876)), …; purified Rtt109/Vps75, 4 h; inhibition, % at 34.9 µM; hit rate 0.16% among 330,000; AID 540336, 2011;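 active = inhibition of at least 50% in every replicate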
# Target sequence (Q5AAJ8 whole entry, looked up): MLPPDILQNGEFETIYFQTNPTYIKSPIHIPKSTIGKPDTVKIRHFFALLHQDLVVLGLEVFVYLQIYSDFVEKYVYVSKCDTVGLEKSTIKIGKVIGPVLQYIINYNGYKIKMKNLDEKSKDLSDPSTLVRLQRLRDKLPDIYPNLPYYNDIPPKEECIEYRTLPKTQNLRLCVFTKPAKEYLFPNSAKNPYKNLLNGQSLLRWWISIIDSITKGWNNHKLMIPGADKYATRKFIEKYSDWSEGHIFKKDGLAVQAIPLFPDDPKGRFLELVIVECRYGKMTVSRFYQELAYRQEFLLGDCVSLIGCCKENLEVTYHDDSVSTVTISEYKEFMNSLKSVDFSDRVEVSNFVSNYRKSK
# PfHsp90 set2: growth inhibition of PfHsp90-expressing yeast, primary screen, antimalarial PfHsp90 inhibitor project, S. cerevisiae, BacTiter-Glo luminescence, single point, set 2. hit rate 0.32% among 310,000. BacTiter-Glo ATP, 48 h; yeast lacking PDR1 and PDR3 efflux regulators. inhibition, % at 9.4 µM;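 active = every replicate shows inhibition above about 80%, whatever the replicate mean, limit read from the data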;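 note: 0% = DMSO neutral controls and 100% = 20 µM radicicol positive controls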
# * hit, by the source's call; ? = inconclusive; / = not tested or not shown. A selection: hits, their analogues and other compounds. The true share with any hit is near 1.7%.
SMILES,CSC inhib,FN deposition inh,PglD DTNB,SKKanGAS inh,Rtt109 HAT inh,PfHsp90 set2
Cc1ccc(-c2csc(-c3c[nH]c4ccccc34)n2)c(C)c1,99*,/,-5,92*,-9,-23
CCOC(=O)c1ccc(NC(=S)NN)cc1,-8,-5,-6,70*,?,-31
CC1(C)N=C(N)N=C(N)N1c1ccc(OCC(=O)N2CCOCC2)c(Cl)c1,/,0,4,/,/,/
Cc1c(C(=O)NCc2cccs2)oc2ccc(Br)cc12,15,-9,4,14,/,/
C[C@@H]1CCCCO[C@H](CN(C)C(=O)CCC(F)(F)F)[C@@H](C)CN([C@@H](C)CO)C(=O)c2cc(NC(=O)Cc3ccccc3)ccc2O1,/,/,3,/,/,/
Cc1cccc(N2CCN(C(=O)c3ccc4nc(N5CCCCC5)sc4c3)CC2)c1C,84*,-3,4,51*,2,-17
CC(C)(C)n1nnnc1C(c1cccs1)N1CCN(c2ccccc2)CC1 (centres undefined),0,-3,-6,4,0,/
O=C(Nc1nnc(C2CC2)s1)c1cc(-c2ccccc2)nn1-c1ccccc1,21,/,0,73*,-2,-16
O=C(CNC(=O)C1COc2ccccc2O1)N/N=C\c1cccc(O)c1 (centres undefined),5,8,/,3,9,-2
CCC(=O)N1[C@H](CN(CC)C(=O)c2ccccc2)[C@H](c2ccccc2)[C@@H]1CO,/,/,0,/,/,/
CCOc1ccc(-n2cc(-c3ccccc3)c3c(N4CCOCC4)ncnc32)cc1,104*,-6,9,28,-3,-1
COc1cc(/C=C/C(=O)OCC(=O)c2c(N)n(C)c(=O)n(C)c2=O)ccc1O,-6,/,6,58*,-1,4
CC(C)N1CCc2c(sc(NC(=O)c3ccc(S(=O)(=O)N4CCc5ccccc54)cc3)c2C(N)=O)C1,113*,/,-9,7,2,-3
CCS(=O)(=O)N1CC(=O)N2[C@H](CO)[C@@H](c3ccc(C#CC4CC4)cc3)[C@@H]2C1,/,0,/,/,/,/
Cc1cc(C)cc(NS(=O)(=O)c2ccc(NC(=S)NC(=O)c3cccs3)cc2)c1,50,/,2,77*,25,-34
CCCCn1nnc(NC(=O)c2sc3cc(Cl)ccc3c2Cl)n1,20,/,-1,5,0,4
C[C@H](CO)N1C[C@H](C)[C@@H](CN(C)CC2CCCCC2)Oc2c(NC(=O)Cc3cn(C)c4ccccc34)cccc2C1=O,/,23,/,/,/,/
O=C(NC(=S)NNC(=O)c1ccccc1O)c1ccccc1,21,5,-1,93*,4,19
Cc1c(C(=O)NN2CCCCC2)nn(-c2ccc(Cl)cc2Cl)c1-c1ccc(I)cc1,101*,/,/,24,/,/
CC(C)c1ccc(OCC(=O)NNC(=S)NC(=O)c2ccco2)c(Br)c1,-1,-7,4,117*,2,8
CC(=O)c1ccc(N2CCC(c3cc(-c4ccc(Cl)cc4)n[nH]3)CC2)c([N+](=O)[O-])c1,101*,/,6,88*,5,-62
C[C@H](CO)N1C[C@H](C)[C@H](CN(C)C(=O)Nc2ccc(C(F)(F)F)cc2)Oc2ccc(NS(C)(=O)=O)cc2C1=O,/,/,-1,/,/,/
COc1ccccc1Oc1cn[nH]c1-c1ccc(OCC(=O)NN)cc1O,/,6,9,50*,0,3
S=C(Nc1ccc(Cl)cc1)NC1CCCCC1,9,3,-4,-14,-7,1
CC(C)NC(=O)Nc1ccc2c(c1)C(=O)N([C@H](C)CO)C[C@H](C)[C@@H](CN(C)C(=O)Nc1ccc3c(c1)OCO3)OCCCC[C@@H](C)O2,/,1,18,/,/,/
SMILES,CSC inhib,FN deposition inh,PglD DTNB,SKKanGAS inh,Rtt109 HAT inh,PfHsp90 set2
Cc1cc(OCc2ccc(C(=O)NN=C3CCCC3)cc2)ccc1Cl,11,-25,/,6,56*,15
O=C(O)[C@H]1Cc2ccccc2CN1S(=O)(=O)c1ccc(F)cc1,1,-10,3,-3,-3,6
COc1ccc(-c2nn(-c3ccccc3)cc2/C=C2/SC(=S)N(CCC(=O)O)C2=O)cc1,28,4,-19,83*,7,5
CC(=O)N1CC[C@@H]2[C@H]1c1cc(-c3cccc(F)c3)ccc1N(C)[C@@H]2CO,/,-5,1,/,/,/
CCCCc1nc(N2CCN(C(=O)c3ccco3)CC2)c(C#N)c2c1CCCC2,119*,-1,0,97*,30,-15
CCCCCC[N+](C)(C)CCSSCC[N+](C)(C)CCCCCC,-3,-11,-3,4,8,11
c1ccc2c(c1)nc(Nc1ccc(N3CCCCC3)cc1)c1nncn12,-12,11,/,59*,7,-26
Cc1ccc(C2C3=C(CC(C)(C)CC3=O)N=C3c4ccccc4C(=O)C32)cc1 (centres undefined),8,1,/,20,1,-12
CC(=O)NNC(=S)NC(=O)c1cccc([N+](=O)[O-])c1,1,-8,/,1,5,8
O=C(Nc1cccc([N+](=O)[O-])c1)c1cc2ccccc2cc1O,89*,-5,3,74*,/,-17
O=C(CN1CCOCC1)N[C@H]1CC[C@H](CCn2cc(C3CCCCC3)nn2)O[C@H]1CO,/,5,1,/,/,/
COc1ccc(-c2sc3ccc(N4CCOCC4)cc3c2C#CC(C)(C)O)cc1,87*,11,-7,/,-1,-7
CCOC(=O)Cc1csc(NC(=O)c2sc3nc4ccc(C)cc4cc3c2N)n1,-3,-3,1,11,7,-5
COc1cc(C=C2CN(C)C(=O)C2=O)ccc1O,/,-22,-13,/,/,/
Cc1noc(C)c1NC(=O)N(C)C[C@H]1Oc2ccc(NC(=O)c3ccncc3)cc2CC(=O)N([C@H](C)CO)C[C@@H]1C,/,-7,-4,/,/,/
O=C(Nc1nnc(-c2cccs2)o1)c1cccc(F)c1,24,6,1,85*,-6,-42
